Screening results deposited in PubChem BioAssay by several laboratories.
SUMO HTRF inh = inhibitors of in vitro SUMOylation cascade, primary screen, biochemical, HTRF, uHTS; SUMO-conjugating enzyme UBC9 (Homo sapiens), P63279; HTRF SUMOylation assay, SAE1/SAE2 + UBC9; inhibition, % at 35 µM; 290,000 tested, 0.36% active; in the data active = inhibition above about 50%, passing the limit was not always enough
Target sequence (P63279 whole entry, looked up): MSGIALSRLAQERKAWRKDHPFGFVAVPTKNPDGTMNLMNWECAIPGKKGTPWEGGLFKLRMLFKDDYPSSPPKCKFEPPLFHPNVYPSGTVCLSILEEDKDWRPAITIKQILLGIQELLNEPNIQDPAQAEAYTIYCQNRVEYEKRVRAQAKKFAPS
Mot1-301 SUMO = yeast Mot1-301 growth rescue at high temperature, primary screen, SUMOylation pathway inhibitor project, S. cerevisiae, ATP luminescence, 38.5C; AID 2716, 2010; growth rescue, % at 18.8 µM; 320,000 tested, 1% active; S. cerevisiae Mot1-301 growth rescue; percent above DMSO median, 100 means doubled;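 active = every valid replicate shows activation above 250% relative to neutral control wells; inactive = the rest, any valid replicate at or below 250%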;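 note: OY570 slx delta 5 strain wells were the positive control but not used for scaling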
NALP1 inh = NALP1 inflammasome inhibitors in reconstituted yeast, colorimetric, S. cerevisiae, triplicate retest. 280,000 tested, 0.61% active. inhibition, % at 10 µM. S. cerevisiae NALP1/ASC/caspase-1 growth, X-gal OD620, 72 h; in the data active = inhibition mostly above about 24%, no sharp cut-off; inactive = mostly below about 32%
IMP-1 inhibitor = IMP-1 metallo-beta-lactamase inhibitors, primary screen, biochemical, epi-absorbance readout, Pseudomonas aeruginosa enzyme. metallo-beta-lactamase IMP-1 (Pseudomonas aeruginosa). purified IMP-1, nitrocefin hydrolysis, epi-absorbance fluorescence. inhibition, % at 5.6 µM. 290,000 tested, 0.45% active. AID 1556, 2009;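 active = inhibition above the mean plus 3 SD of all compounds in the same screening run, cut at about 4.5% in these data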;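 note: 0% = IMP-1 with DMSO and 100% = DMSO wells lacking enzyme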
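System – purified recombinant IMP-1 beta-lactamase · Input – IMP-1 dispensed at 0.2 nM · Timing – 15 min preincubation plus 25 min reaction at 25 °C · Signal – Epi-absorbance fluorescence, 480 nm excitation, 530 nm emission · Measure – percent IMP-1 inhibition derived from blank-referenced optical density · Controls – Enzyme-plus-DMSO low control, enzyme-free DMSO high control · Replication – singlicate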
DNA FID counter = compounds displacing fluorescent DNA intercalator, primary screen, artefact control for HCV NS3 helicase inhibitor project, biochemical, FID fluorescence; DNA fluorescent intercalator displacement; inhibition, % at 7.9 µM; 290,000 tested, 0.17% active; in the data active = inhibition above about 37%;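 note: 0% = vehicle and 100% = reference compound; higher means more ethidium bromide displaced from hairpin DNA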
VIM-2 inhibitor = VIM-2 metallo-beta-lactamase inhibitors, primary screen, biochemical, epi-absorbance readout, Pseudomonas aeruginosa enzyme. purified VIM-2, nitrocefin hydrolysis, epi-absorbance fluorescence. inhibition, % at 5.6 µM. 290,000 tested, 0.89% active. AID 1527, 2009;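 active = inhibition above the mean of all tested compounds plus 3 SD, cutoff set per screening run, cut at about 7.5% in these data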;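 note: red hydrolysis product quenches plate fluorescence so inhibitors raise well fluorescence; 0% = enzyme with DMSO and 100% = DMSO without enzyme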
Mot1 SUMO dose = growth restoration of Mot1-301 yeast on galactose, dose response, SUMO pathway inhibitor project, whole organism, S. cerevisiae, ATP luminescence, cherry-picked samples; shares compounds with Mot1-301 SUMO; 2,300 tested, under 10 active; S. cerevisiae Mot1-301 galactose growth, 24 h; -100 = growth of slx-deleted rescue strain; AID 493004, 2010; growth activity, percent, % at 42 µM;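 active = Signal drops as the depositor expects, and the fitted half-maximal dose is no more than ten times the top valid tested dose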;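 note: more negative values mean stronger growth rescue toward the control strain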
Numbers without * were called inactive; i = inactive; x = no result shown; + = active, no number; [ ] = remark or other dose. In the library only some 2.9% were active in any assay of this set; here they are far more common.

SMILES	SUMO HTRF inh	Mot1-301 SUMO	NALP1 inh	IMP-1 inhibitor	DNA FID counter	VIM-2 inhibitor	Mot1 SUMO dose
Cc1cccc(OCC(=O)OCC(=O)N2CCN(C(=O)c3ccco3)CC2)c1C	5	-19	7	-1	-30	0	x
CCOc1ccc(C(=O)NNC2CC(=O)N(CCc3ccccc3)C2=O)cc1OC (centres undefined)	6	737*	12	-3	-26	-2	0
O=c1c2cnn(-c3ccccc3)c2ncn1CCc1ccccc1	-8	i	24	-2	3	-2	x
CCCN(CCC)CCCn1c(=O)[nH]c2ccccc21	17	-3	10	-2	-1	1	x
CCOc1ccc2nc(NC(=O)CSCC(=O)Nc3cc(C)on3)sc2c1	x	-15	x	x	x	x	x
O=C(NNC(=O)c1ccc(-n2cncn2)c([N+](=O)[O-])c1)c1ccc(Cl)cc1	x	672*	x	x	x	x	0
Cc1ccc(S(=O)(=O)Oc2ccc(/C=C3\N=C(c4cccc(C)c4)OC3=O)cc2)cc1	4	+	8	-4	-38	0	0
Cc1cc(C)n(-c2nc(SCCN(C)C)c3c4c(sc3n2)COC(C)(C)C4)n1	-2	-1	18	-4	22	6	x
Oc1ccc(/C=N/Nc2ccccc2)cc1	2	13	-29	0	2	-4	x
Oc1c(Br)cc(Br)cc1/C=N/n1c(-c2ccccc2)n[nH]c1=S	3	644*	-3	22*	-1	-1	-2
COc1ccc(NC2CC(=O)N(C(C)C)C2=O)cc1 (centres undefined)	-5	507*	x	-3	-5	-4	0
O=C1c2cc(N3CCCC3)c([N+](=O)[O-])cc2C(=O)N1c1ccccc1	3	377*	30	-2	-1	0	1
O=C(NNC(=O)c1cc([N+](=O)[O-])ccc1Cl)c1cccnc1	3	48	9	-3	-7	-3	x
CCCCNC(=O)C1C2C=CC3(CN(Cc4ccc(C)cc4)C(=O)C13)O2 (centres undefined)	14	859*	15	-1	-11	-3	0
CN(c1ccccc1)S(=O)(=O)c1ccc(C(=O)NCC2CCCO2)cc1 (centres undefined)	10	451*	-4	-5	-7	-1	0[21 µM]
COCCCn1c(=O)c2ccccc2n(Cc2ccccc2C)c1=O	-15	455*	7	0	-38	1	0
CN1CC2(C)OC(=O)C(Cl)=C2CC1c1ccccc1 (centres undefined)	-1	431*	22	-1	-4	-3	-1
Cc1ccnc(NC(=O)CNC(=O)c2ccc(Br)o2)c1	x	493*	x	x	x	x	0
Cc1ccc2nc(N/N=C/c3ccccc3C#N)nc(-c3ccccc3)c2c1	4	-18	8	-1	-16	-1	x
Oc1cccc(/C=N/Nc2cccc3cccnc23)c1	-15	x	4	-4	26	-3	x
CCOC(=O)C1CCN(c2nc(C)nc3c2oc2ccccc23)CC1	15	-6	2	x	x	x	x
O=C(COC(=O)c1c(F)cccc1F)c1ccc[nH]1	13	596*	7	-1	-5	-2	0
N/C(=N\OCc1ccc([N+](=O)[O-])cc1)c1ccncc1	4	7	17	0	4	-2	x
COC(=O)c1cc(NC(=O)CN(c2ccc3c(c2)OCO3)S(C)(=O)=O)ccc1Cl	5	-24	17	-3	-12	-2	x
CCC(=Nc1ccccc1)C1=C(O)CC(C)(C)CC1=O	-6	x	0	-2	-1	-1	x
SMILES	SUMO HTRF inh	Mot1-301 SUMO	NALP1 inh	IMP-1 inhibitor	DNA FID counter	VIM-2 inhibitor	Mot1 SUMO dose
COc1cc(O)oc1C=Nc1ccc(C(=O)O)cc1	-2	577*	-3	-2	3	-2	-2
Cc1[nH]nc2c1C(c1cccs1)C1=C(CC(C)(C)CC1=O)N2 (centres undefined)	12	662*	-12	-3	-9	-2	0
COc1ccc(C=O)cc1Oc1nc(Cl)ncc1F	18	-3	1	-3	8	0	x
CCCC(O)(CCC)C(=O)NNc1ccc(C)cc1	0	643*	19	1	-4	2	0
Cc1sc2nc(N)sc2c1C	0	+	-12	-4	0	-1	0
O=c1cnc2ccccc2n1Cc1ccccc1C(F)(F)F	3	515*	29	-1	-9	0	0
COCCNC(=O)Cn1nc(-c2ccccc2C)ccc1=O	2	-1	6	-4	-1	-2	x
Cc1ccccc1-n1c(-c2csc3ccccc23)n[nH]c1=S	12	-6	15	-5	-14	-3	x
O=[N+]([O-])c1ccc(O)c(-c2nn[nH]n2)c1	-17	-16	3	-1	-3	-4	x
O=C(NN1C(=O)C2C3C=CC(C3)C2C1=O)c1ccncc1 (centres undefined)	-5	2	14	0	-1	-1	x
COC(=O)c1cc2c(s1)-c1ccc(OC)cc1CC2	22	477*	29	0	-3	0	-1
Cn1cc(C(=O)N2CCCC(Nc3ccc(F)cc3)C2)c2ccccc21 (centres undefined)	-5	662*	-16	-1	-34	2	1
O=C(COc1cccc2cccnc12)N1CCc2ccccc21	4	561*	13	3	-13	-3	-1
O=C1Nc2ccc([N+](=O)[O-])cc2OC1CCN1CCN(c2ccccc2)CC1 (centres undefined)	-14	36	16	-2	-2	-3	x
CN(C)c1cccc(C(=O)Nc2cc(C(F)(F)F)ccc2-n2cnc3ccccc32)c1	0	400*	14	-6	-23	-4	0
c1ccc(CNc2ccc3ccccc3n2)nc1	10	365*	3	-1	2	5	-2
CCC(C)NC(=O)c1cn(CC)c2ccc(S(=O)(=O)N(C)C)cc2c1=O (centres undefined)	5	-12	8	-2	-16	-5	x
